Laboratory results published in paper PMC5125022 (ACS chemical neuroscience, 2016).
“And” between values parts separate entries of the source, which are not always exact repeats. Equal values may be shown once. Read-outs that look alike come from different tables or passages of the source.

Key:
Swiss Webster mice [1] = assay: Warm water tail immersion; type: in vivo, mouse
Swiss Webster mice [2] = assay: Colonic bead expulsion assay; type: in vivo, mouse
Swiss Webster mice [3] = assay: Charcoal gavage intestinal motility assay; type: in vivo, mouse
[4] = test system: Longitudinal Muscle Myenteric Plexus (LMMP) preparations from the guinea pig ileum; assay: Electrical field stimulated contractions in LMMP preparations; type: cell-based; conditions: Figure 8A
KOR [5] = target: T1, KOR (Homo sapiens, UniProt P41145); assay: Competitive radioligand binding, KOR; conditions: ratio of Ki KOR / Ki MOR
How it was run: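 Membranes from CHO cells stably expressing a single opioid receptor were incubated with test compound at various concentrations and either [3H]naloxone (MOR) or [3H]norBNI (KOR) for 1 h at 30 °C. Specific binding was the difference between binding without and with 10 µM naltrexone. IC50 came from linear regression of Hill plots, and Ki from Cheng-Prusoff. Selectivity is the KOR Ki/MOR Ki ratio, from three independent experiments.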

MOR [6] = target: T2, MOR (Mus musculus, UniProt P42866); assay: [35S]GTPγS-binding assay in low MOR-expressing CHO cell line; type: biochemical
How it was run: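 Low-MOR-expressing CHO cell material was incubated for 90 min at 30 °C with varying test compound or 3 µM DAMGO (full-agonist reference). Nonspecific binding used 10 µM unlabeled GTPγS. Reactions were stopped by GF/B vacuum filtration, and bound radioactivity was read by scintillation counting. Triplicates gave 3 independent determinations. EC50 and Emax came from nonlinear one-site fits.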

KOR [7] = target: T1, KOR; assay: [35S]GTPγS-binding assay in KOR-expressing CHO cell line; type: biochemical
How it was run: (§1)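 CHO-cell membranes expressing DOR or KOR (10 µg protein) were incubated for 90 min at 30 °C in assay buffer. The mix held 10 µM GDP, 0.1 nM [35S]GTPγS, and varying test compound or a 3 µM full-agonist reference (SNC80 for DOR, U50,488H for KOR). Nonspecific binding used 10 µM unlabeled GTPγS. Reactions were stopped by rapid vacuum filtration through glass-fibre filters, and bound radioactivity was read by liquid scintillation. Assays ran in triplicate, with 3 independent determinations. EC50 and Emax came from nonlinear one-site fits.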

DOR = DOR (Homo sapiens, UniProt P41143); assay: [35S]GTPγS-binding assay in DOR-expressing CHO cell line; type: biochemical
How it was run: as §1

[8] = test system: circular muscle of the mouse colon; type: cell-based; conditions: for Inhibition of morphine-induced contractions: 1 nM antagonist, distal or proximal colon, data not shown; for Antagonism of morphine effects: Figure 6A; for Contractions induced by compound alone: concentrations up to 30 μM, distal and proximal colon preparations
Swiss Webster mice [9] = assay: Acetic acid induced writhing assay; type: in vivo, mouse
MOR [10] = target: T2, MOR; conditions: Emax relative to full agonist DAMGO (100%), ref 9b; cited from earlier work
KOR [11] = target: T1, KOR; conditions: ref 9b, cited from earlier work
[12] = Emax relative to full agonist U50,488H (100%)
[13] = 10 nM antagonist, proximal colon, Figure 6C
[14] = 100 nM antagonist, distal colon, Figure 6B

Q: Which results are given for CN1CC[C@]23c4c5ccc(O)c4O[C@H]2[C@@H](O)C=C[C@H]3[C@H]1C5 [morphine, Morphine, reference compound]?
A: Antinociception (Swiss Webster mice [1]; mouse, in vivo): dose dependently induced antinociception; Bead expulsion time (Swiss Webster mice [2]; mouse, in vivo): 75 min; Decrease of intestinal motility (Swiss Webster mice [3]; mouse, in vivo): 3 fold

Q: For DAMGO [reference compound], which “pIC50 for inhibition of EFS contractions” value [4] is on record?
A: Its value is 7.67 ± 0.03.

Q: For “1-Benzyl-17-Cyclopropylmethyl-3,14β-dihydroxy-4,5α-epoxy-6β-[(4'-pyridyl)acetamido]morphinan [BNAP]”, which “Selectivity (κ/μ)” value (KOR [5]) is on record?
A: The value was 4.6 (κ/μ).

Q: What about the “% max of agonist” value (MOR [6]; Emax relative to full agonist DAMGO (100%)) of the same compound?
A: Its value is 14.6% and 14.6 ± 0.9%.

Q: What about the EC50 (MOR [6]; [35S]GTPγS binding) of the same compound?
A: Its EC50 is 4.84 nM and 4.8 nM.

Q: And the “% max of agonist” value (KOR [7]; [12])?
A: Its value is 45.9 ± 1.7%.

Q: And the EC50 (KOR [7]; [35S]GTPγS binding)?
A: The EC50 was 2.9 ± 1.1 nM.

Q: What about the “% max of agonist” value (DOR; Emax relative to full agonist SNC80 (100%)) of the same compound?
A: The value was 9.2 ± 2.2%.

Q: And the EC50 (DOR; [35S]GTPγS binding)?
A: The EC50 was 108 ± 69 nM.

Q: What about the “Antinociceptive effect of compound alone” value (Swiss Webster mice [1]; 1.0 μg/5 μL ICV, compared to morphine alone, mice, Figure 4) of the same compound?
A: Its value is “did not produce significant antinociception”.

Q: And the “Antagonism of morphine antinociception” value (Swiss Webster mice [1]; 10 mg/kg s.c., any morphine dose tested, mice, Figure 3)?
A: The value was “did not significantly antagonize morphine antinociception”.

Q: And the “Antinociceptive effect of compound alone” value (Swiss Webster mice [1]; 10 mg/kg s.c., mice, Figure 3)?
A: Its value is “did not produce significant antinociceptive effects”.

Q: And the “Reversal of morphine antinociception” value (Swiss Webster mice [1]; ICV, increasing concentrations, mice, Figure 4)?
A: Its value is “dose dependent reversal of morphine antinociception”.

Q: And the “Dose giving complete reversal of morphine antinociception” value (Swiss Webster mice [1]; ICV, mice, Figure 4)?
A: The value was 0.3 μg/5 μL.

Q: What about the “Inhibition of morphine-induced contractions” value [8] of the same compound?
A: The value was “neither NAP nor BNAP showed significant inhibition”.

Q: And the “Antagonism of morphine effects” value ([8]; 10 nM antagonist, distal colon)?
A: Its value is “neither NAP nor BNAP showed significant antagonism”.

Q: What about the “Morphine pD2 in the presence of antagonist” value (“Morphine pD2 in the presence” for short) [8, 13] of the same compound?
A: Its value is 5.9.

Q: And the “Morphine pD2 in the presence” value [8, 14]?
A: Its value is 5.2.

Q: What about the “Change of morphine pD2 on raising the antagonist concentration” value ([8]; 100 nM versus 10 nM antagonist, proximal colon) of the same compound?
A: The value was “no further reduction of the morphine pD2”.

Q: And the “Contractions induced by compound alone” value [8]?
A: The value was “Neither BNAP nor NAP alone at concentrations up to 30 μM induced contractions”.

Q: And the Bead expulsion time (Swiss Webster mice [2]; BNAP alone 10 mg/kg, mice (naive 17 min))?
A: Its Bead expulsion time is 43 min.

Q: And the “Antagonism of morphine's effect on bead expulsion” value (Swiss Webster mice [2]; given with morphine or 5 or 15 min before morphine)?
A: The value was “no significant antagonism of morphine's effects was observed”.

Q: What about the “Decrease of intestinal motility” value (Swiss Webster mice [3]; charcoal gavage, mice, Figure 7B) of the same compound?
A: Its value is 1.5 fold.

Q: And the “Reversal of morphine induced inhibition of intestinal motility” value (Swiss Webster mice [3]; mice)?
A: The value was “unable to reverse morphine induced inhibition of intestinal motility”.

Q: And the “pIC50 for inhibition of EFS contractions” value [4]?
A: Its value is 7.86 ± 0.07.

Q: What about the “Activity in hypernociceptive model of visceral pain” value (Swiss Webster mice [9]; mice with 5-day 75 mg morphine pellet, Figure 9B) of the same compound?
A: The value was “active at three fold lower concentration”.

Q: And the Number of writhes (Swiss Webster mice [9]; s.c., naive mice, Figure 9A)?
A: The Number of writhes was “dose dependently reduced the number of writhes”.

Q: Which “Inhibition of morphine-induced contractions” value [8] does the source give for O=C(N[C@@H]1CC[C@@]2(O)[C@H]3Cc4ccc(O)c5c4[C@@]2(CCN3CC2CC2)[C@H]1O5)c1ccncc1 [NAP, 17-Cyclopropylmethyl-3,14beta-dihydroxy-4,5alpha-epoxy-6beta-(4'-pyridylcarboxamido)morphinan, reference compound] here?
A: The value was “neither NAP nor BNAP showed significant inhibition”.

Q: What about the “Antagonism of morphine effects” value ([8]; 10 nM antagonist, distal colon) of the same compound?
A: Its value is “neither NAP nor BNAP showed significant antagonism”.

Q: What about the “Morphine pD2 in the presence” value [8, 13] of the same compound?
A: The value was 5.9.

Q: And the “Morphine pD2 in the presence” value [8, 14]?
A: The value was 5.3.

Q: What about the “Contractions induced by compound alone” value [8] of the same compound?
A: Its value is “Neither BNAP nor NAP alone at concentrations up to 30 μM induced contractions”.

Q: And the “% max of agonist” value (MOR [10])?
A: Its value is 22.72 ± 0.84% and 22.7 ± 0.8%.

Q: What about the “% max of agonist” value (KOR [11]; [12]) of the same compound?
A: The value was 45.5 ± 4.4%.

Q: And the EC50 (KOR [11]; [35S]GTPγS binding)?
A: The EC50 was 28.8 ± 14.4 nM.
